From ChEMBL document CHEMBL3120060, “Synthesis, in vitro anticancer evaluation and in silico studies of novel imidazo[2,1-b]thiazole derivatives bearing pyrazole moieties” (2014)

Key:
Type in all cases: functional
NCI-H460 = assay: Cytotoxicity against human NCI-H460 cells assessed as cell growth at 10 uM after 48 hrs by SRB assay; details: NCI-H460, 48 h, read-out: Activity
In short: (§1)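 NCI-60 single-dose screen. Cell lines grown in RPMI 1640 with 5% FBS and 2 mM L-glutamine, plated at 5000–40,000 cells/well according to doubling time, then preincubated 24 h at 37 °C in 5% CO2. Compounds dissolved in DMSO, tested at 10^-5 M for 48 h. Adherent cells fixed with cold TCA (10% final) and stained with 0.4% SRB in 1% acetic acid. Growth expressed as percent of untreated control.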

SK-OV-3 = assay: Cytotoxicity against human SKOV3 cells assessed as cell growth at 10 uM after 48 hrs by SRB assay; details: SK-OV-3, 48 h, read-out: Activity; in short: as §1
NCI-H226 = assay: Cytotoxicity against human NCI-H226 cells assessed as cell growth at 10 uM after 48 hrs by SRB assay; details: NCI-H226, 48 h, read-out: Activity; in short: as §1
SN12C = assay: Cytotoxicity against human SN12C cells assessed as cell growth at 10 uM after 48 hrs by SRB assay; details: read-out: Activity; in short: as §1
HOP-62 = assay: Cytotoxicity against human HOP62 cells assessed as cell growth at 10 uM after 48 hrs by SRB assay; details: HOP-62, 48 h, read-out: Activity; in short: as §1
SW-620 = assay: Cytotoxicity against human SW620 cells assessed as cell growth at 10 uM after 48 hrs by SRB assay; details: SW-620, 48 h, read-out: Activity
In short: (§2)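 NCI-60 single-dose screen at 10^-5 M. Adherent lines are grown in RPMI 1640 with 5% FBS and 2 mM L-glutamine, seeded at 5000–40,000 cells/well by doubling time, and preincubated 24 h at 37 °C in 5% CO2. Drug is added from DMSO stock diluted in medium, then 48 h. Cells are fixed in cold TCA (final 10%) for 60 min and stained with 0.4% SRB in 1% acetic acid. Growth is expressed as % of untreated control using time-zero plates.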

NCI-H23 = assay: Cytotoxicity against human NCI-H23 cells assessed as cell growth at 10 uM after 48 hrs by SRB assay; details: NCI-H23, 48 h, read-out: Activity; in short: as §1
MDA-MB-468 = assay: Cytotoxicity against human MDA-MB-468 cells assessed as cell growth at 10 uM after 48 hrs by SRB assay; details: MDA-MB-468, 48 h, read-out: Activity; in short: as §1
UACC-62 = assay: Cytotoxicity against human UACC62 cells assessed as cell growth at 10 uM after 48 hrs by SRB assay; details: UACC-62, 48 h, read-out: Activity; in short: as §2
SK-MEL-5 = assay: Cytotoxicity against human SK-MEL-5 cells assessed as cell growth at 10 uM after 48 hrs by SRB assay; details: SK-MEL-5, 48 h, read-out: Activity; in short: as §1
A549 = assay: Cytotoxicity against human A549 cells assessed as cell growth at 10 uM after 48 hrs by SRB assay; details: A549, 48 h, read-out: Activity; in short: as §1
HL-60(TB) = assay: Cytotoxicity against human HL-60(TB) cells assessed as cell growth at 10 uM after 48 hrs by SRB assay; details: HL-60, 48 h, read-out: Activity
In short: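 NCI-60 single-dose screen: cells grown in RPMI 1640 with 5% FBS and 2 mM L-glutamine, plated at 5000–40,000 cells/well, preincubated 24 h at 37 °C, 5% CO2. Compound dissolved in DMSO, tested at 10^-5 M for 48 h. Cells TCA-fixed, sulforhodamine B stained. Growth expressed as percent of untreated control, referenced to time-zero plates.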

NCI-H522 = assay: Cytotoxicity against human NCI-H522 cells assessed as cell growth at 10 uM after 48 hrs by SRB assay; details: NCI-H522, 48 h, read-out: Activity; in short: as §1
MCF7 = assay: Cytotoxicity against human MCF7 cells assessed as cell growth at 10 uM after 48 hrs by SRB assay; details: MCF7, 48 h, read-out: Activity; in short: as §1
CCRF-CEM = assay: Cytotoxicity against human CCRF-CEM cells assessed as cell growth at 10 uM after 48 hrs by SRB assay; details: read-out: Activity; in short: as §1
COLO 205 = assay: Cytotoxicity against human COLO205 cells assessed as cell growth at 10 uM after 48 hrs by SRB assay; details: COLO 205, 48 h, read-out: Activity; in short: as §1
SK-MEL-2 = assay: Cytotoxicity against human SK-MEL-2 cells assessed as cell growth at 10 uM after 48 hrs by SRB assay; details: SK-MEL-2, 48 h, read-out: Activity; in short: as §1
SF-268 = assay: Cytotoxicity against human SF268 cells assessed as cell growth at 10 uM after 48 hrs by SRB assay; details: SF-268, 48 h, read-out: Activity; in short: as §1
MDA-MB-231 = assay: Cytotoxicity against human MDA-MB-231 cells assessed as cell growth at 10 uM after 48 hrs by SRB assay; details: MDA-MB-231, 48 h, read-out: Activity; in short: as §1
PC-3 = assay: Cytotoxicity against human PC3 cells assessed as cell growth at 10 uM after 48 hrs by SRB assay; details: PC-3, 48 h, read-out: Activity; in short: as §1
T47D = assay: Cytotoxicity against human T47D cells assessed as cell growth at 10 uM after 48 hrs by SRB assay; details: read-out: Activity; in short: as §2
NCI-H322M = assay: Cytotoxicity against human NCI-H322M cells assessed as cell growth at 10 uM after 48 hrs by SRB assay; details: read-out: Activity; in short: as §1
SNB-19 = assay: Cytotoxicity against human SNB19 cells assessed as cell growth at 10 uM after 48 hrs by SRB assay; details: SNB-19, 48 h, read-out: Activity; in short: as §1
[1] = Cytotoxicity against human OVCAR5 cells assessed as cell growth at 10 uM after 48 hrs by SRB assay; details: OVCAR-5, 48 h, read-out: Activity; in short: as §1
HCT-116 = assay: Cytotoxicity against human HCT116 cells assessed as cell growth at 10 uM after 48 hrs by SRB assay; details: HCT-116, 48 h, read-out: Activity; in short: as §1
MDA-MB-435 = assay: Cytotoxicity against human MDA-MB-435 cells assessed as cell growth at 10 uM after 48 hrs by SRB assay; details: MDA-MB-435, 48 h, read-out: Activity; in short: as §1
HT-29 = assay: Cytotoxicity against human HT-29 cells assessed as cell growth at 10 uM after 48 hrs by SRB assay; details: HT-29, 48 h, read-out: Activity; in short: as §1
HOP-92 = assay: Cytotoxicity against human HOP92 cells assessed as cell growth at 10 uM after 48 hrs by SRB assay; details: HOP-92, 48 h, read-out: Activity; in short: as §1
ACHN = assay: Cytotoxicity against human ACHN cells assessed as cell growth at 10 uM after 48 hrs by SRB assay; details: read-out: Activity; in short: as §1
BT-549 = assay: Cytotoxicity against human BT549 cells assessed as cell growth at 10 uM after 48 hrs by SRB assay; details: BT-549, 48 h, read-out: Activity; in short: as §1

| Compound | growth at 10 µM (NCI-H460) [%] | growth at 10 µM (SK-OV-3) [%] | growth at 10 µM (NCI-H226) [%] | growth at 10 µM (SN12C) [%] | growth at 10 µM (HOP-62) [%] | growth at 10 µM (SW-620) [%] | growth at 10 µM (NCI-H23) [%] | growth at 10 µM (MDA-MB-468) [%] | growth at 10 µM (UACC-62) [%] | growth at 10 µM (SK-MEL-5) [%] | growth at 10 µM (A549) [%] | growth at 10 µM (HL-60(TB)) [%] | growth at 10 µM (NCI-H522) [%] | growth at 10 µM (MCF7) [%] | growth at 10 µM (CCRF-CEM) [%] | growth at 10 µM (COLO 205) [%] | growth at 10 µM (SK-MEL-2) [%] | growth at 10 µM (SF-268) [%] | growth at 10 µM (MDA-MB-231) [%] | growth at 10 µM (PC-3) [%] | also measured |
| --- | --- | --- | --- | --- | --- | --- | --- | --- | --- | --- | --- | --- | --- | --- | --- | --- | --- | --- | --- | --- | --- |
| CC1=NN(c2cn3c(-c4ccc(Cl)cc4)csc3n2)C(=O)C1 | 103 | 100 | 95.4 | 90.9 | 97.5 | 99.3 | 92 | 97.9 | 81.9 | 92.4 | 79.6 | 92.5 | 84.5 | 93.5 | 84.4 | 103 | 104 | 96.3 | 96.5 | 79.4 | growth at 10 µM (T47D): 73.7%; growth at 10 µM (NCI-H322M): 99.8%; growth at 10 µM (SNB-19): 88%; growth at 10 µM [1]: 106%; growth at 10 µM (HCT-116): 97.1%; growth at 10 µM (MDA-MB-435): 87.4%; growth at 10 µM (HT-29): 85.7%; growth at 10 µM (HOP-92): 73.6%; growth at 10 µM (ACHN): 89.1%; growth at 10 µM (BT-549): 101% |
| CC1=NN(c2cn3c(-c4ccccc4)csc3n2)C(=O)C1 | 107 | 88.9 | 101 | 96 | 95.3 | 104 | 91.6 | 114 | 91.1 | 102 | 101 | 89.2 | 89.2 | 89.6 | 95.9 | 102 | 102 | 99.3 | 89.9 | 77.6 | growth at 10 µM (T47D): 89.4%; growth at 10 µM (NCI-H322M): 92.1%; growth at 10 µM (SNB-19): 90.8%; growth at 10 µM [1]: 96.7%; growth at 10 µM (HCT-116): 96.5%; growth at 10 µM (MDA-MB-435): 92.9%; growth at 10 µM (HT-29): 106%; growth at 10 µM (HOP-92): 66.5%; growth at 10 µM (ACHN): 91.2%; growth at 10 µM (BT-549): 89.7% |
| Cc1ccc(-c2csc3nc(N4NC(=O)CC4=O)cn23)cc1 | 111 | 101 | 94.4 | 104 | 105 | 103 | 96.9 | 106 | 91.8 | 95.9 | 102 | 107 | 95.9 | 93.9 | 95.6 | 107 | 116 | 106 | 104 | 87.3 | growth at 10 µM (T47D): 85.7%; growth at 10 µM (NCI-H322M): 108%; growth at 10 µM (SNB-19): 102%; growth at 10 µM [1]: 108%; growth at 10 µM (HCT-116): 108%; growth at 10 µM (MDA-MB-435): 90%; growth at 10 µM (HT-29): 111%; growth at 10 µM (HOP-92): 75.1%; growth at 10 µM (ACHN): 90.5%; growth at 10 µM (BT-549): 113% |
| O=C1CC(=O)N(c2cn3c(-c4ccc(Cl)cc4)csc3n2)N1 | 104 | 103 | 103 | 88.4 | 104 | 104 | 97.8 | 104 | 90.1 | 99.7 | 88.9 | 88.1 | 74.1 | 89 | 89.5 | 101 | 101 | 105 | 107 | 90 | growth at 10 µM (T47D): 87.3%; growth at 10 µM (NCI-H322M): 83.3%; growth at 10 µM (SNB-19): 90.2%; growth at 10 µM [1]: 115%; growth at 10 µM (HCT-116): 93.2%; growth at 10 µM (MDA-MB-435): 93.7%; growth at 10 µM (HT-29): 91.3%; growth at 10 µM (HOP-92): 99.4%; growth at 10 µM (ACHN): 102%; growth at 10 µM (BT-549): 95.3% |
